Measured values as given in the EternaBench riboswitch data.

Tested on: MS2 coat protein
Test: apparent Kd, MS2 coat protein; higher = weaker binding; RNA-MaP array
In short: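 Binding of fluorescently labeled MS2 coat protein, at 1.5 nM to 3 μM and room temperature, was measured with or without input ligand on designed RNAs transcribed on an Illumina sequencing chip from sequenced DNA templates. Apparent Kd was defined as the median of per-cluster binding-curve fits. No design measured on fewer than 10 clusters was kept.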

[1] = designed as: ON switch for flavin mononucleotide, no ligand
[2] = ligand present: flavin mononucleotide, designed as: ON switch for flavin mononucleotide
[3] = designed as: OFF switch for flavin mononucleotide, no ligand
[4] = ligand present: flavin mononucleotide, designed as: OFF switch for flavin mononucleotide
[5] = designed as: ON switch for tryptophan, no ligand
[6] = ligand present: tryptophan, designed as: ON switch for tryptophan

Sequence | apparent Kd [1] [nM] | apparent Kd [2] [nM] | apparent Kd [3] [nM] | apparent Kd [4] [nM] | also measured
CUUGGCGCUCAGAAGGCCGUCCAUGCACGCGCUAGGACAUGAGGAUCACCCAUGUAUCUAUGGACGGAGGAUAUGAUUCUCUCG | 20.4 | 8.75 | – | – | –
UACAUGAACGUCAGGAUAUUGGUAUAUUACCUAGCCAAGAAGGGACAUGAGGAUCACCCAUGUAUUCGGUCCAA | – | – | 25.2 | 65.2 | –
ACUCUAAGAUGAGGAUAUCACAUCUUAUCGCCACGGUGGCUUCACAUGAGGAUCACCCAUGUAUGUGAGAAGGCAUUUCCGGAC | – | – | 24.1 | 20.7 | –
GGAUAAACUCAGAAGGAACGGCUCAAGUAAUAGUAAGGAUAUGACUGUAGGACUACAUGAGGAUCACCCAUGUUGAUGAAACAG | 8.03 | 7.91 | – | – | –
CUAAUUAUCGAGAAGGAACGACGCAUCACCGAUCUAGCACACAUGAGGAUCACCCAUGUACACCGUUAGGAUAUCGCAAACCAG | – | – | 8.46 | 9.82 | –
ACUGACUUUACGGCCGCCACUCAUUGGCACGUGUCAUGUCAACAUGAGGAUCACCCAUGUAUGAUGAGGACCGGGUAAGGGCUGC | – | – | – | – | apparent Kd (designed as: OFF switch for tryptophan, no ligand): 10.9 nM; apparent Kd (ligand present: tryptophan, designed as: OFF switch for tryptophan): 12.7 nM
UUGUCCCGAGGAUAUGAGAGGGAGUACAUGAGGAUCACCCAUGUCAUGAAUCUUCAUAUCUCAGAAGGCGGUUGAU | – | – | 4.85 | 6.24 | –
GGGUACAUCUAGAAGGAGAAUCCUCUUGACAUGAGGAUCACCCAUGUCGUAGUCAAGACUAAAAUCUAGGAUAUAGCUGUGCGU | – | – | 233 | 165 | –
ACCACAGAGUAGAAGGUCCGACACGGCUCGUCGGAAGGAUAUACAUAUUGUUAGAGAUGGGAACAUGAGGAUCACCCAUGUGUC | 16.2 | 9.9 | – | – | –
GAACAACAUGAGGAUCACCCAUGUGACAGCCGUCAAGGAUAUUCCGGGAAAGGAGGUCCGGAAGAAGGUGAUCGUA | 265 | 341 | – | – | –
AAGGUGCACGCUCAGGAUAUAUUCCAGGUUACAUGAGGAUCACCCAUGUAGGGUUGAAGAAGGACAUAGAAGGGAGCCUACUUGGC | 32.6 | 21.6 | – | – | –
UACAUGAGGAUCACCCAUGUCUCUAGUCGUUUUUGUUAGAAUAGAAGGAGUCGCAUAAAGCAUAACUAGGAUAUAUUCUUGUUU | 16.3 | 11.6 | – | – | –
GCUGCACAUUCGGCCGCCACUGCUGUUACAGGAAGCUAUAGCUCACAUGAGGAUCACCCAUGUCCCAGGACCGGGAAAGUAUGGA | – | – | – | – | apparent Kd [5]: 72.9 nM; apparent Kd [6]: 65.9 nM
CGGAAGUGCAGCGCUUAAAGUACAUGAGGAUCACCCAUGUGAAAGGAUAUAUCGAAGUCAAAAUAAUAGAAGGUUCAGUGGGAU | – | – | 22.6 | 21.1 | –
CUACCAAAUUGAGGAUAUAGCCUGGGAGAACCAAGUUCCAUGAAAUACAUGAGGAUCACCCAUGUCUAGAAGGCAACAAUGGCC | – | – | 92.4 | 145 | –
CACGGCAUUGAGAAGGGAGUGACAUGGAACUGCUCAGGAUAUCAACACACAUUGUUAAAGAAAACAUGAGGAUCACCCAUGUUC | 11.2 | 9.28 | – | – | –
UAGCAAUUACAUGAGGAUCACCCAUGUCUAUCGCAGAACAAGCAGGAUAUAGUGACACGACUCCGCUAGAAGGGCUCCUCUGUU | 62.4 | 55.3 | – | – | –
GACAUGAGGAUCACCCAUGUGAAAUUCAUGGCGAUAACAUCUGAGGAUAUGUGCAGCCGAGGAAGACAGAAGGCAGAAACACAA | – | – | 117 | 119 | –
UUAUAAGAGAUAGGAUAUUCCGACAAAAUCGAUGAAGAAGGAUCACUCAAAACAUGAGGAUCACCCAUGUAUAUAACAAAUGUU | 57.5 | 25.4 | – | – | –
GGAUCACAUGAGGAUCACCCAUGUAAAGACGAUACAGGAUAUGACAGAACACGCAUCGUUUCAGAAGGGUAUAGUG | 66.9 | 47.6 | – | – | –
AUGCCACUUAAGAAGGCGGCGUGAUGCUUAGCGUUGAGACAUGAGGAUCACCCAUGUGACGUACCCGAGGAUAUUAAUGGAAUC | 17 | 11.7 | – | – | –
UAUGCGUUUUCAGGAUAUGCACACAUGAGGAUCACCCAUGUAGGUCUGCGGCGGCAUCCUCCUUUGCAGAAGGGAAUCGCGCUU | – | – | 44.1 | 71.6 | –
CGCUCGCGGCGGAAGGAUAUGUCUAUCCGGACAUGAGGAUCACCCAUGUAUGGGUACUUGCUGCAACAGAAGGUCCGUAUUAUAUG | 290 | 120 | – | – | –
GCGAAGCAAGGAUAUGCCCGGCGAUACAUGAGGAUCACCCAUGUGAUGUAGUUAGUUGUAGCAGAAGGUGCGCGAU | – | – | 17.6 | 11.4 | –
GUCGAGAUUCAAGGAUAUCCGAUCUUACGCAUAGUAGAAUGACAUGAGGAUCACCCAUGUGUCCAGGAGAAGGUGAAUGGAUUU | – | – | 33.3 | 21.6 | –
AUACUAAACAUGAGGAUCACCCAUGUGACGUCAGGUCAGUUGAGAAGGCUAGGGAUGCUAGAUGUAGAGGAUAUCAGCGACGGA | – | – | 15.4 | 9.76 | –
UUAAUACAUGAGGAUCACCCAUGUUAGGAUAUAGAAAUCGCUGGUGCGAGAAGACAGGCUAGAAGGAACACGGA | – | – | 10.2 | 9.62 | –
GCGUGGCACUGCAUACACACAUGAGGAUCACCCAUGUAUAGUAGAAGGUUCUUCAGCGGGAACAGAAAGGAUAUACUGAUAGAU | 7.74 | 7.42 | – | – | –

Sequence | apparent Kd [1] [nM] | apparent Kd [2] [nM] | apparent Kd [3] [nM] | apparent Kd [4] [nM] | also measured
CUUAACAAAGGAUAUACACAAAUGAUUAAGGUGCCGGGAAAACAUGAGGAUCACCCAUGUAGAAGGUUGUAACA | – | – | 8.1 | 7.75 | –
GCGCGCGUAGUCAGGAUAUGGUAUAAGUAACUUGGCCAGAAGGGACAUGAGGAUCACCCAUGUGCAUUGCUAGC | – | – | 9.16 | 9.47 | –
GUUCUGCAUAAGGAUAUAUGAGCACACGCAGACAUAGAAGGUAUGACAUGAGGAUCACCCAUGUCCUCUCGAGA | – | – | 8.5 | 8.65 | –
UUGGCGUCAGGAUAUACCGGUCGAUUCACAAUGAACUCCGUACAUGAGGAUCACCCAUGUAGAAGGGACAGUGG | – | – | 6.22 | 6.07 | –
GUCUCCUGAGAGAAGGCUCGCUCCGAGGAAUAGAGAGGAUAUCUACAUGAGGAUCACCCAUGUUGCCGAGGGAAAUGCACGGGU | – | – | 68.9 | 90.5 | –
AGCGAAUAAGGAUAUACGUGAAAAGCACUUAGAGUUGGAUCACAUGAGGAUCACCCAUGUAGAAGGUAUGACGA | – | – | 18.6 | 15.7 | –
UUUUUAUGGCAGACUACCGCACAUGAGGAUCACCCAUGUUACAGAAGGGACCACAUCCCACCUGGUCAGGAUAUGUAUACGCGG | – | – | 9.07 | 6.77 | –
AAUUUUUACUCAGGAUAUUGGGAGAGCACGGGUUGUUCUCCCCACAUGAGGAUCACCCAUGUGAUCAAGAAGGGAGACGCAAAG | 25.9 | 16.8 | – | – | –
CUUUUACAUGAGGAUCACCCAUGUUGUACAGGGUUAGGAUAUCUUAAUGUUAAGUUAAUGAGAGAAGGAACAGUCA | 149 | 94.8 | – | – | –
AAGUGCAGCCGAGGAUAUAUCCACACGCCAGUACCCUCUCACAUGAGGAUCACCCAUGUUACCGGAUAGAAGGCGGUUUAUUAU | – | – | 31.7 | 58.5 | –
AGACAUGAGGAUCACCCAUGUGAAGUGGAUACCAGCCGCAGCGAUGGCCCUUGGCAGCCAGCUUUGUGUCGAUACAUCCGCACUU | – | – | – | – | apparent Kd (designed as: OFF switch for theophylline, no ligand): 15.9 nM; apparent Kd (ligand present: theophylline, designed as: OFF switch for theophylline): 25.8 nM
ACUACGCUAGGAUAUACGAGGAGUGCAUGGAAGCGUUUGACACAUGAGGAUCACCCAUGUAGAAGGAGCUGCAA | – | – | 7.75 | 16.1 | –
GAACUGUGAGGAUAUACAUGAGGAUCACCCAUGUUUGUGUUGGCACGCACUCGGGCAAGUAGAAGGCACAGAUG | – | – | 44 | 73.7 | –
GUCCUCGAAGGAUAUAUUGGAAAUUACAUGAGGAUCACCCAUGUCUCGUAGUAUAGCACGAUAGAAGGUCGGAAGA | – | – | 36.1 | 24.6 | –
GAAUGAAGCGAGAAGGGACCAAAUGGGCAGAAACUACAUGAGGAUCACCCAUGUAAAAUAGAUAGUCAGGAUAUCGGAAGAAAG | – | – | 36.4 | 31.8 | –
GUUCGUAGGUAGGAUAUAAGAGCUGUACUCUUCUUAGAAGGACCCACAUGAGGAUCACCCAUGUUUUGGGCGUG | – | – | 10.3 | 35.5 | –
CAGUGAGAGUCGGCCGCCACUUAACGCAAGUAGCGCAACCCAAAACAUGAGGAUCACCCAUGUCGAAGGACCGGGACAAUGAGCG | – | – | – | – | apparent Kd [5]: 12.9 nM; apparent Kd [6]: 12.2 nM
CGGGCCAUCUAAGGAUAUUUGCCGGCCCGAAGACAUGAGGAUCACCCAUGUGUGAACGGAUGUCGAAAGAAGGUAGACCUGGUC | 300 | 206 | – | – | –
GGUUCGCAUGUAGGAUAUCGCAAUAUAAACAUGAGGAUCACCCAUGUAACAAUGUAAACGGACAACGAGAAGGACAUCAACUCC | 44.6 | 22.8 | – | – | –
AACAUGAGGAUCACCCAUGUUUCAGAUCCUCUCUGGUUCAAGUAGGAUAUGUGUGAUACGGAAGUACAGAAGGACUCCGGAGCA | – | – | 38.4 | 29.5 | –
CAGUUACAUGAGGAUCACCCAUGUUUUUAACGCAGAGGAUAUCCGGUGGUUAAUGGCUCAGGAGAAGGCUGUGGUC | 16.3 | 9.37 | – | – | –
AAUCGCAAUUGAGGAUAUUGAACUGAAUUGGCCACAUGAGGAUCACCCAUGUGACCUGUCUCCGUCAAGAAGGCAAUGUGGUGG | 5.61 | 4.81 | – | – | –
CUCCUGGCAGGAUAUACAUGAGGAUCACCCAUGUUCCGAGCGUCCCAAACGACACGGUGUAGAAGGGCCAAGAU | – | – | 12.8 | 17.3 | –
GGUAGUACCGUAGGAUAUUCCGCUUACAUGAGGAUCACCCAUGUGGCUGGUAUUUCGUCAAAGAAGAAGAAGGACGUCUGCGCG | – | – | 6.85 | 6.43 | –
UAACCAAAUGGAUGACCACAUGAGGAUCACCCAUGUCGGCAACAGGAUAUUAUCAGAUGGGCUAAUAAGAAGGGUUACUCAGCC | – | – | 14.9 | 13.2 | –
AACAAACACAUGAGGAUCACCCAUGUCCUUGAUAUAAUUACUCAGGAUAUCAUGUCCUCUCACCGUGAGAAGGGAGUCAAAACC | 76.8 | 59.5 | – | – | –
UGGUCACAUGAGGAUCACCCAUGUAAGGAUAUCCGCGCCAUAGAGGAAAAGACGGUAUGGAGAAGGUACAGCUU | – | – | 29.9 | 26.9 | –
